First the molecules themselves.
B1: tRNA (parent)
chain: GUUCCGUUGGCGUAAUGGUAACGCGUCUCCCUCCUAAGGAGAAGACUGCGGGUUCGAGUCCCGUACGGAACG

This sample holds only a part of the variants without activity.

The variants in the data set derive from B1. The experiment in a line: yeast fitness relative to wild type (ratio to wild type); higher = fitter; tRNA-Arg(CCU), competitive growth, 37 C, YPD. The procedure, abridged: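 Start and end populations of a pooled competition were compared by 100-nucleotide paired-end sequencing of gene amplicons. The Saccharomyces cerevisiae strains carried tRNA-Arg(CCU) gene variants at the native genomic locus, synthesised with a 3% per-site mutation rate at 69 sites, and competed in YPD at 37°C for 24 hours in six parallel replicates. Darwinian fitness relative to wild type was based on the change in genotype frequencies. Genotypes required ≥ 100 starting reads, and estimates < 0.5 were set to 0.5.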
With GUUCCGUUGGUGUAAUGGUAACGCGUCUCCCUCCUAGGGAGAAGACUGUGGGUUCGAGUCCCGUACGGCACG, the yeast fitness is not above 0.5.

With GUUCCGUUGGCGUAAGGGUAACGCGUCUCCCUCCUAAGGAGAAGACUCCGGGUUCGAGUCCCGUACGGAACG, the yeast fitness was 0.835. For GUUCCGUUGGCGUACUGGUAACGCGUCUCCCUCCUAAGGAGAAGACUCCGGGUUCGAGUCCCGUACGGAACG, the yeast fitness stood at 0.69. For GCUGCGUUGGCGUAAUGGUAACGCGUCUCCCUCCUAAGGAGAAGACUGCGGGUUCGAGUCCCGUACGGAACG, the yeast fitness came out at 0.965. GUUCCGUUGACGUAAUGAUAACGCGUGUCCCUCCUAGAGAGAAGACUGCGGGUUCGAGUCUCGUACGGAACG: the yeast fitness was not above 0.5.

Regarding GUUCCGUUGGCGUAAUGGCAACGCGUCACCCUCCUAAGGAGAAGACUGCGGGUUGGAGUCCCGUACGGAACG, the yeast fitness was not above 0.5. As to GUUCCGUUGGCGUAAUGGUAACGCGUCUCCUUCCUAAGGAGAAGACCGCGGGUUCGAGUCCCGUACGGAACG, the yeast fitness was found to be 0.934. For the variant GUUCCGUUGGCGUAAUGGUAACGCGUCUCCCUCCUAAGGAGAAGACUGCGGGUUCGAGUGCUGUACGGAACG, the yeast fitness was found to be 0.743.

GUUCCGUUGGCGUAAUGGUAACGGGACUCCCUCCUAAGGAGAAGACUGCGGGUUCGAGUCCCGUACGGAACG: the yeast fitness amounted to 0.609.

On to GUUCCGUUGGCGUAAUGGUAACGCGUCUCCAUCCUAAGGAGCAGAGUGCGGGUUCGAGUCCCGUACGGAACG, for which the yeast fitness was 0.959.

Take GUUCCGUUGGCGUAAUGGUAACGCGUCUCCCUCCUACGGAGAAGACUGGGGGUUCGAGUCCCGUCCGGAACG: the yeast fitness was not above 0.5. Take GUUCCGUUGGCGUAACGGUAAGGCGUCUCCCUCCUAAGGAGAAGACUGCGGGAUCGAGUCCCGUACGGAACG: the yeast fitness amounted to 0.544.

As for GUUCCGUUGGCGUAAUGGUAACGCGUCUCCCUCCUAAGGAGAAGACUGCGGGUUCGAGUCCCGUACCGUACG, the yeast fitness was 0.896. The same measure for GUUCCCUUGGCGUAAUGGUAACGCGUCUCCCUCCUAAGGAGAAGACUGCGGGUUCGAGUCCCGCACGGAACG: 0.87. The same measure for GUUCCGUUGGCGUAAUGGCAACGCGUCUACCUCCUAAGGAGACGACUGCGGGUUCGAGUCCCGUACGGAACG: not above 0.5; for GUCCCGUUGGCGUAAUGGUAACGCGUCUCCCUCCUAAGGAGGAGACUGCGGGUUCGAGUCCCGUACGGAACG: 0.883; for GUUCCGUUGGCGUAAUGGUUACGCGUCUCCCUCCUAAAGAGAAGACUGCGGGUUCGAGUCCCGUACGGAACG: 0.69. GUUCCGUUGGCGUAAUGGUAACGCGUCUCCCUCCUAAGAAGAAGACUGCGGGUUGGAGUCCCGUACGGAACG: the yeast fitness amounted to 0.726. With GUUCCGUUGGCAUAAUGGUAACGCGUCUCCCUCCUAAGGAGAAGACUGCGGGAUCGAGUCCCGUACGGAACG, the yeast fitness was found to be 0.62. On to GUUACGUUGGCGUAAUGGUAACGCGUCUCCCUCCUAAGGAGAAGACUGCGGGUUCGAGUCCCGUACUGGACG, for which the yeast fitness came to 0.751. With GUUCCGUUGGCGUAAUGGUAACGCGUCUCCCUCCUAAGGCGCAGACUGCGGGUUCAAGUCCCGUACAGAACG, the yeast fitness was not above 0.5. GUUCCGUUGGCGUAAUGGUAACGCGUCUCCCUCCUAAGGUGAAGACAGCGGGUUCGAAUCCCGUACGGAACG: the yeast fitness was not above 0.5. As for GUUCCGUGGGCGUAAUGGUAACGCGUCUCCCUACUAAGGAGAAGACUGUGGGUUCGAGUCCCGUAUGGAACG, the yeast fitness was found to be 0.609. With GUUCCAUUGGCGUAAUGGUAACGCGUCUCCCUCCUAAGGAGAAGACUGCGGGUUCAAGUCCCGUACUGAACG, the yeast fitness is not above 0.5.

In the case of GUUCCGCUGGCGUAAUGGUAACGCGUCUCCCUCCUAAGGAGAAGAUUGCGGGUUCGAGUCCCGUACGGUACG, the yeast fitness was determined as 0.842.

GUUCUGUUGGCGUAAUGGUAAGGGGUCUCAUUCCUAAGGAGAAGACUGCGGGUUCGAGUCCCGUACGGAACG: the yeast fitness is not above 0.5. For GUUCCGUUGGGGUAAUGGUAACGCGUCUCCCUCCUAAGGAGAAGACUGCGGGUUCGAGUCACGUACGGAACG, the yeast fitness stood at 0.546. GUUUCGUUGGCGUAAUGGUAACGCGGCUCCCUCCUAAUGAGAAGACUGCGGGUUCGAGUCCCGUACGGAACG: the yeast fitness came out at 0.508. For the variant GUUCCGUUGGCGUAAUGGUAACCCGUCUCCCUCCUAAGGAGAAGACUGCGGGUUCGAGUACCGUACGGAACG, the yeast fitness came to 0.72. For GUUCCGUUGGCGUAAUGGUAAGGCGUCUCCCGCCUAAGGAGAAGACUACGGAUUCGAGUCCCGUACGGAACG, the yeast fitness was not above 0.5. For GUUCCGUUGGUGUAAUGCUAACGCGUCUCCCUCCUAAGGAGAAGACUGCGGGUUCGAGUCCCGUACGGAACG, the yeast fitness stood at 0.728. Turning to GUUACGUUGGCGUAAUGGUAACGCGUCUUCUUCCUAAGGAGAAGACUGCGGGUGCGAGUCCCGUUCAGAACG, the yeast fitness was not above 0.5. For GUUCGGUUGGCGUAGUGGUAACGCGUCUCCCUCCUGAGGAGAGGACUGCGGGUUCAAGUCCCGUACGGAACG, the yeast fitness is not above 0.5. The same measure for GUUCCAUUGGCGUAAUGGUUACGCGUCUCCCUCCUAAGGAGGAGACUGCGGGUUCGAGUCCCGUACGGAACG: not above 0.5; for GUUCCGCUGGCGUAAAGGUAACGCGUCUCCCUCCUAAGGACAAGACUGCGGGUCCGAGUCCCGUAUGGAACG: not above 0.5; for GUUGCGUUGGCGUAAUGGUUACGCGUCUGCAUCCUAAAGAGAAGACUGCGGGUUCGAGUCCCGUACGGAACG: not above 0.5.

For the variant GUUCAGUUGGCGUAAUAGUAACGCGUCUCCCUCCUAAGGAGGAGACUGCGGGUUCGAGUCCCGUACGGAACG, the yeast fitness came out at 0.555.

These data come from the RNAGym collection of RNA variant scans (doi:10.1126/science.aae0568).
